Here are results for two molecules from PMC8828683 (Stem Cell Reports, 2022).

Molecules are shown by their SMILES. Bounds are passed on as bounds.

Assay type in all cases: cell-based, human
The test system of one assay is H108 fibroblasts. Put plainly: Immunoblotting of total cell extracts. The settings on record: H108 fibroblasts; 2.5 μM WX8 or 2 μM Adriamycin 24 h. The gist of the method:
(§1)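 Cells were cultured with 2.5 μM test compound for up to 96 h, and attached plus unattached cells were pooled. Whole-cell RIPA lysates were run on 4–12% Bis-Tris gels, transferred to nitrocellulose and blocked in 5% milk/TBS. Primary antibodies went on overnight at 4°C, followed by infrared secondary antibodies and imager quantitation. Each blot carried untreated U2OS as a shared standard, with Ponceau-S histones for normalization and lighter exposures for quantitation. Adriamycin for 24 h (NTERA-2 1 μM, H108 2 μM) served as a DNA-break control.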

In the next assay the test system is NTERA-2 ECCs. Put plainly: Immunoblotting of total cell extracts. The following applies: NTERA-2, 1 μM Adriamycin, 24 h. The gist of the method: as §1
The subject of assay [1] is NTERA-2 ECC. Description: Live cells / PCD by FACS of nonpermeabilized cells stained with annexin-V and PI. The gist of the method: (§2)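 Cells were seeded so that vehicle wells stayed subconfluent, then treated with a range of test compound concentrations for 4 days. Without permeabilization, they were stained with annexin-V-FITC and propidium iodide and analysed by flow cytometry. Double-negative cells (Q3) were scored as live and Q1+Q2 as programmed death. Vehicle was set to 100% viable and 0% dead. Results are the mean of three independent assays with SEM; group averages and ratios are derived from the IC50s.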

For assay [2], the system named is HFF-1 normal skin fibroblast. The assay is described as above. The following applies: Homo sapiens, HFF-1, read-out: IC50 Live Cells. The gist of the method: as §2
Assay [3] deals with NTERA-2 ECC. Description: Cells with <2N DNA by FACS of permeabilized cells stained with PI. The following applies: Homo sapiens, NTERA2, read-out: IC50 DNA (50% of cells with <2N DNA). The gist of the method:
(§3)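 Cells were exposed to a range of test compound concentrations alongside vehicle (DMSO) controls. They were then permeabilized, stained with propidium iodide, and DNA content was read by flow cytometry. IC50 is the concentration at which 50% of cells hold <2N DNA, from 3 independent repetitions with SEM. Line averages and differentiated/pluripotent ratios are derived from these IC50s. NTERA-2 was also run as a time course at 5 μM, normalized to vehicle at each time point.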

The subject of assay [4] is HFF-1 normal skin fibroblast. The description is as above. The following applies: Homo sapiens, HFF-1, read-out: IC50 DNA (50% of cells with <2N DNA). The procedure, abridged:
as §3

As to `COc1cccc2c1C(=O)c1c(O)c3c(c(O)c1C2=O)C[C@@](O)(C(=O)CO)C[C@@H]3O[C@H]1C[C@H](N)[C@H](O)[C@H](C)O1` [Adriamycin, doxorubicin], in the assay with H108 fibroblasts, the CASP3 cleavage entry is reported as “Neither WX8 nor Adriamycin induced cleavage” and the PARP cleavage result is “Neither WX8 nor Adriamycin induced cleavage”. In addition, in the assay on NTERA-2 ECCs, the CASP3 cleaved is given as over 90%.

For the molecule `Cc1cccc(/C=N/Nc2cc(N3CCOCC3)nc(OCCc3ccccn3)n2)c1` [Apilimod], the IC50 is 200 nM with NTERA-2 ECC [1] (Homo sapiens, NTERA2, 96 h, read-out: IC50 Live Cells); over 10000 nM in assay [2]; 400 nM with NTERA-2 ECC [3]; over 10000 nM in assay [4]. Besides, the “Effectiveness relative to WX8” value in the assay on NTERA-2 ECC [1] (NTERA-2 cells) is listed as “about 10 times”.
